The text below walks through data of ChEMBL document CHEMBL2010644, “Evaluation and discovery of novel synthetic chalcone derivatives as anti-inflammatory agents” (J Med Chem, 2011).

Assay [1] deals with Peritoneal macrophage cell. Kind of assay: Antiinflammatory activity in ICR mouse primary peritoneal macrophages assessed as downregulation of high glucose-induced IL1beta mRNA expression at 10 uM incubated for 2 hrs prior to high glucose-challenge measured after 3 hrs by RT-qPCR analysis. The assay is classed as functional, cell-based. The essentials:
(§1)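 Peritoneal macrophages (1 × 10^6) pretreated with compound (10 μM) or DMSO for 2 h, then high glucose (25 mM) for 3 h. Low-glucose reference cells kept in RPMI-1640 with 5.5 mM glucose. TNF-α, IL-1β, IL-6 and IL-12 mRNA measured by RT-qPCR on whole-cell RNA. Mean ± SEM, three independent experiments run in duplicate.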
(In general: Real-time PCR tracks product formation cycle by cycle.)

In assay [2] the test system is RAW264.7. As to the kind of experiment: Antiinflammatory activity in mouse RAW264.7 cells assessed as inhibition of LPS-induced TNFalpha production at 10 uM incubated for 2 hrs prior to LPS-challenge measured after 22 hrs by ELISA relative to control. The assay is classed as functional. The essentials: (§2)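 RAW264.7 cells grown in DMEM with 10% FBS at 37 °C, 5% CO2, plated at 1.2 × 10^6/plate overnight. Compound pretreatment 2 h (screen at 10 μM; dose-response at 2.5, 5.0, 10 μM), then LPS 0.5 μg/mL for 22 h. Medium TNF-α or IL-6 measured by ELISA, normalized to cell protein, expressed as % of LPS control; IC50 derived from dose series.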
In general terms: An ELISA detects its analyte on a solid surface through an enzyme-linked reagent.

Assay [3] has as its system Peritoneal macrophage cell. As to the kind of experiment: Antiinflammatory activity in ICR mouse primary peritoneal macrophages assessed as downregulation of LPS-induced IL-6 mRNA expression at 10 uM incubated for 2 hrs prior to LPS-challenge measured after 6 hrs by RT-qPCR analysis. The format is functional, cell-based. The essentials: (§3)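 Macrophages pretreated 2 h with compound at 10 μM or vehicle, then LPS 0.5 μg/mL for 6 h. mRNA of TNF-α, IL-6, COX-2, IL-1β and IL-12 quantified by RT-qPCR, normalized to β-actin mRNA and expressed as ratio to DMSO. Mean ± SD of four to seven independent experiments.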

A further assay is filed under the species Mus musculus. As to the kind of experiment: Inhibition of LPS-induced ERK phosphorylation in ICR mouse primary peritoneal macrophages at 10 uM incubated for 2 hrs prior to LPS-challenge measured after 1 hr by Western blot analysis. The essentials:
(§4)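 Cells pretreated 2 h with DMSO or compound (10 μM in the single-concentration set; 2.5, 5.0, 10, 20 μM in the dose series), then LPS 0.5 μg/mL for 1 h. p-ERK, ERK, p-p38 and p38 detected by Western blot with actin loading control; optical density ratio reported. Mean ± SE, three independent experiments.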

The subject of assay [4] is Peritoneal macrophage cell. As to the kind of experiment: Antiinflammatory activity in ICR mouse primary peritoneal macrophages assessed as downregulation of high glucose-induced TNFalpha mRNA expression at 10 uM incubated for 2 hrs prior to high glucose-challenge measured after 3 hrs by RT-qPCR analysis. The assay is classed as functional, cell-based. The essentials:
as §1

Assay [5] relates to Peritoneal macrophage cell. As to the kind of experiment: Antiinflammatory activity in ICR mouse primary peritoneal macrophages assessed as downregulation of high glucose-induced IL6 mRNA expression at 10 uM incubated for 2 hrs prior to high glucose-challenge measured after 3 hrs by RT-qPCR analysis. The assay is classed as functional, cell-based. The essentials:
as §1

Assay [6] deals with RAW264.7. Kind of assay: Antiinflammatory activity in mouse RAW264.7 cells assessed as inhibition of LPS-induced IL6 production at 10 uM incubated for 2 hrs prior to LPS-challenge measured after 22 hrs by ELISA. The format is functional, cell-based. In a few lines: as §2
The target of assay [7] is MAP kinase p38 (Mus musculus) (UniProt P47811+O08911+Q9WUI1+Q9Z1B7). As to the kind of experiment: Inhibition of LPS-induced p38 phosphorylation in ICR mouse primary peritoneal macrophages at 10 uM incubated for 2 hrs prior to LPS-challenge measured after 1 hr by Western blot analysis. In a few lines: as §4
In assay [8] the test system is Peritoneal macrophage cell. Kind of assay: Antiinflammatory activity in ICR mouse primary peritoneal macrophages assessed as downregulation of LPS-induced IL-12 mRNA expression at 10 uM incubated for 2 hrs prior to LPS-challenge measured after 6 hrs by RT-qPCR analysis. The format is functional, cell-based. In a few lines: as §3
The test system of assay [9] is RAW264.7. Kind of assay: Antiinflammatory activity in mouse RAW264.7 cells assessed as inhibition of LPS-induced IL6 production incubated for 2 hrs prior to LPS-challenge measured after 22 hrs by ELISA. The format is functional, cell-based. In a few lines: as §2
The test system of assay [10] is Peritoneal macrophage cell. Kind of assay: Antiinflammatory activity in ICR mouse primary peritoneal macrophages assessed as downregulation of high glucose-induced IL12 mRNA expression at 10 uM incubated for 2 hrs prior to high glucose-challenge measured after 3 hrs by RT-qPCR analysis. The assay is classed as functional, cell-based. The essentials:
as §1

Assay [11] has as its system Peritoneal macrophage cell. As to the kind of experiment: Antiinflammatory activity in ICR mouse primary peritoneal macrophages assessed as downregulation of LPS-induced TNF-alpha mRNA expression at 10 uM incubated for 2 hrs prior to LPS-challenge measured after 6 hrs by RT-qPCR analysis. The assay is classed as functional, cell-based. In a few lines:
as §3

For assay [12], the system named is Peritoneal macrophage cell. Kind of assay: Antiinflammatory activity in ICR mouse primary peritoneal macrophages assessed as downregulation of LPS-induced IL-1beta mRNA expression at 10 uM incubated for 2 hrs prior to LPS-challenge measured after 6 hrs by RT-qPCR analysis. The format is functional, cell-based. The essentials:
as §3

For assay [13], the system named is RAW264.7. As to the kind of experiment: Antiinflammatory activity in mouse RAW264.7 cells assessed as inhibition of LPS-induced TNFalpha production incubated for 2 hrs prior to LPS-challenge measured after 22 hrs by ELISA. The format is functional, cell-based. The essentials: as §2
Assay [14] concerns RAW264.7. As to the kind of experiment: Antiinflammatory activity in mouse RAW264.7 cells assessed as inhibition of LPS-induced TNFalpha production at 10 uM incubated for 2 hrs prior to LPS-challenge measured after 22 hrs by ELISA. The assay is classed as functional, cell-based. In a few lines:
as §2

In assay [15] the test system is RAW264.7. Kind of assay: Antiinflammatory activity in mouse RAW264.7 cells assessed as inhibition of LPS-induced IL6 production at 10 uM incubated for 2 hrs prior to LPS-challenge measured after 22 hrs by ELISA relative to control. The format is functional. The essentials: as §2
Assay [16] relates to Peritoneal macrophage cell. Kind of assay: Antiinflammatory activity in ICR mouse primary peritoneal macrophages assessed as downregulation of LPS-induced COX-2 mRNA expression at 10 uM incubated for 2 hrs prior to LPS-challenge measured after 6 hrs by RT-qPCR analysis. The assay is classed as functional, cell-based. The essentials:
as §3

Active and inactive are the calls of the source. No cut-off for these calls is given here.

For the compound `COc1cc(C(=O)/C=C/c2ccc(N(C)C)cc2)cc(OC)c1OC`, the outcome in assay [1], in [3], in assay [4], in [8], in assay [10] and in assay [11] was Active. For the same compound, the inhibition at 10 µM was determined as 61.2% with RAW264.7 [2] and 73.4% with RAW264.7 [15]. The inhibition result (in the assay filed under Mus musculus; with RAW264.7 [6]; in assay [7]; with RAW264.7 [14]) was “Active” each time. Besides, the result in [5], in [12] and in assay [16] was inactive. Further, the IC50 in the assay with RAW264.7 [9] came to 6.88 µM; with RAW264.7 [13] it was 2.9 µM. In addition, the inhibition result in the assay on RAW264.7 [9] and with RAW264.7 [13] was “Dose-dependent effect” in each case.

A word on the inhibition: it is how much of the control response was suppressed. Usually IC50 stands for the point on the concentration scale where inhibition reaches its midpoint.
